Results on 25 compounds are retold here after ChEMBL document CHEMBL1142314, “alpha- and beta-substituted phosphonate analogs of LPA as autotaxin inhibitors” (Bioorg Med Chem, 2008).

The target in assay [1] is Autotaxin (Homo sapiens) (UniProt Q13822). The assay can be described thus: Inhibition of autotaxin assessed as residual enzyme activity at 1 uM relative to control. The procedure, abridged: (§1)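 ATX activity measured with the compound present at 1 μM, 10 μM or 100 μM. Activity without compound served as the standard (100%), and results are reported as percent residual ATX activity.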

Assay [2] shares this target. The assay can be described thus: Inhibition of autotaxin assessed as residual enzyme activity at 10 uM relative to control. The procedure, abridged:
as §1

The target is the same in assay [3]. Nature of the assay: Inhibition of autotaxin assessed as residual enzyme activity at 100 uM relative to control. The gist of the method:
as §1

As to `CCCCCCCCCCCCCCCC(=O)N[C@@H](Cc1cn(Cc2ncc(C)c(OC)c2C)c2ccccc12)C(O)CP(=O)(O)O` (mixture of isomers), the results for the Activity at Autotaxin (Homo sapiens) [1], on Autotaxin (Homo sapiens) [2] and at Autotaxin (Homo sapiens) [3] were 64%, 28% and 13%, respectively.

Take `CCCCCCCCCCCCCCCC(=O)N[C@@H](C)C(=O)CP(=O)(O)O`: the Activity is 60% on Autotaxin (Homo sapiens) [1], 67% at Autotaxin (Homo sapiens) [2] and 72% on Autotaxin (Homo sapiens) [3].

For `CCCCCCCCCCCCCCCC(=O)N[C@@H](COCc1ccccc1)C(O)CP(=O)(O)O` (single isomer, unassigned; diastereomer b), the Activity amounted to 78% on Autotaxin (Homo sapiens) [1], 46% at Autotaxin (Homo sapiens) [2] and 61% at Autotaxin (Homo sapiens) [3].

For `CCCCCCCCCCCCCCCC(=O)N[C@@H](Cc1c[nH]c2ccccc12)C(O)CP(=O)(O)O` (stereo in doubt; 42), the Activity on Autotaxin (Homo sapiens) [1] worked out at 93%; on Autotaxin (Homo sapiens) [2] it was 75%; at Autotaxin (Homo sapiens) [3], 26%.

Turning to `CCCCCCCCCCCCCCCC(=O)N[C@@H](Cc1ccc(OCc2ncc(C)c(OC)c2C)cc1)C[C@@H](O)P(=O)(O)O`, the Activity is 71% on Autotaxin (Homo sapiens) [1], 70% on Autotaxin (Homo sapiens) [2] and 53% on Autotaxin (Homo sapiens) [3].

Take `CCCCCCCCCCCCCCCC(=O)N[C@@H](Cc1c[nH]c2ccccc12)C(=O)CP(=O)(O)O`: the figures for the Activity on Autotaxin (Homo sapiens) [1], on Autotaxin (Homo sapiens) [2] and at Autotaxin (Homo sapiens) [3] were 91%, 70% and 28%, respectively.

As for `CCCCCCCCCCCCCCCC(=O)N[C@@H](C(C)C)C(O)CP(=O)(O)O` (single isomer, unassigned; diastereomer a), the Activity stood at 115% on Autotaxin (Homo sapiens) [1], 57% on Autotaxin (Homo sapiens) [2] and 13% on Autotaxin (Homo sapiens) [3].

For `CCCCCCCCCCCCCCCC(=O)N[C@@H](CC(C)C)C(=O)CP(=O)(O)O`, the values for the Activity on Autotaxin (Homo sapiens) [1], on Autotaxin (Homo sapiens) [2] and at Autotaxin (Homo sapiens) [3] were 89%, 48% and 25%, respectively.

Regarding `CCCCCCCCCCCCCCCC(=O)N[C@@H](Cc1c[nH]c2ccccc12)C(O)CP(=O)(O)O` (single isomer, unassigned; diastereomer a), the Activity at Autotaxin (Homo sapiens) [1] is 88%; at Autotaxin (Homo sapiens) [2] it was 51%; at Autotaxin (Homo sapiens) [3] it was 25%.

In the case of `CCCCCCCCCCCCCCCC(=O)N[C@@H](Cc1ccc(OCc2ncc(C)c(OC)c2C)cc1)CC(F)P(=O)(O)O` (mixture of isomers), the Activity at Autotaxin (Homo sapiens) [1] was determined as 74%; at Autotaxin (Homo sapiens) [2], 68%; on Autotaxin (Homo sapiens) [3], 25%.

Consider `CCCCCCCCCCCCCCCC(=O)N[C@@H](Cc1cn(Cc2ccccc2)c2ccccc12)C(O)CP(=O)(O)O` (mixture of isomers), for which the Activity at Autotaxin (Homo sapiens) [1] was 80%; on Autotaxin (Homo sapiens) [2], 35%; at Autotaxin (Homo sapiens) [3], 28%.

Regarding `CCCCCCCCCCCCCCCC(=O)N[C@@H](COCc1ccccc1)C(O)CP(=O)(O)O` (stereo in doubt; 45), the Activity was 83% on Autotaxin (Homo sapiens) [1], 41% at Autotaxin (Homo sapiens) [2] and 19% on Autotaxin (Homo sapiens) [3].

As for `CCCCCCCCCCCCCCCC(=O)N[C@@H](Cc1ccccc1)C(O)CP(=O)(O)O` (stereo in doubt; 37), the Activity was determined as 92% at Autotaxin (Homo sapiens) [1], 99% on Autotaxin (Homo sapiens) [2] and 67% on Autotaxin (Homo sapiens) [3].

In the case of `CCCCCCCCCCCCCCCC(=O)N[C@@H](C)C(O)CP(=O)(O)O` (mixture of isomers), the Activity came out at 50% at Autotaxin (Homo sapiens) [1], 14% at Autotaxin (Homo sapiens) [2] and 25% on Autotaxin (Homo sapiens) [3].

Take `CCCCCCCCCCCCCCCC(=O)N[C@@H](Cc1ccc(OCc2ncc(C)c(OC)c2C)cc1)C[C@H](O)P(=O)(O)O`: the Activity at Autotaxin (Homo sapiens) [1] turned out to be 73%; on Autotaxin (Homo sapiens) [2], 68%; on Autotaxin (Homo sapiens) [3] it was 87%.

Consider `CCCCCCCCCCCCCCCC(=O)NCC(=O)CP(=O)(O)O`, for which the results for the Activity on Autotaxin (Homo sapiens) [1], at Autotaxin (Homo sapiens) [2] and on Autotaxin (Homo sapiens) [3] were 79%, 95% and 76%, respectively.

Regarding `CCCCCCCCCCCCCCCC(=O)N[C@@H](Cc1ccccc1)C(O)CP(=O)(O)O` (single isomer, unassigned; diastereomer a), the Activity at Autotaxin (Homo sapiens) [1] turned out to be 88%; at Autotaxin (Homo sapiens) [2], 70%; on Autotaxin (Homo sapiens) [3] it was 70%.

With `CCCCCCCCCCCCCCCC(=O)N1CCCC1C(O)CP(=O)(O)O` (stereo not given), the Activity on Autotaxin (Homo sapiens) [1] worked out at 83%; at Autotaxin (Homo sapiens) [2] it was 43%; on Autotaxin (Homo sapiens) [3] it was 16%.

For `CCCCCCCCCCCCCCCC(=O)N[C@@H](CC(C)C)C(O)CP(=O)(O)O` (single isomer, unassigned; diastereomer a), the results for the Activity at Autotaxin (Homo sapiens) [1], on Autotaxin (Homo sapiens) [2] and at Autotaxin (Homo sapiens) [3] were 68%, 53% and 23%, respectively.

As to `CCCCCCCCCCCCCCCC(=O)N1CCCC1C(=O)CP(=O)(O)O` (stereo not given), the Activity on Autotaxin (Homo sapiens) [1] came out at 49%; on Autotaxin (Homo sapiens) [2], 18%; at Autotaxin (Homo sapiens) [3], 9%.

On to `CCCCCCCCCCCCCCCC(=O)N[C@@H](CC(C)C)C(O)CP(=O)(O)O` (single isomer, unassigned; diastereomer b), for which the Activity worked out at 93% on Autotaxin (Homo sapiens) [1], 64% at Autotaxin (Homo sapiens) [2] and 52% on Autotaxin (Homo sapiens) [3].

With `CCCCCCCCCCCCCCCC(=O)N[C@@H](C(C)C)C(O)CP(=O)(O)O` (stereo in doubt; 32), the Activity came out at 72% on Autotaxin (Homo sapiens) [1], 78% at Autotaxin (Homo sapiens) [2] and 23% at Autotaxin (Homo sapiens) [3].

Turning to `CCCCCCCCCCCCCCCC(=O)N[C@H](C(=O)CP(=O)(O)O)C(C)C`, the Activity was determined as 109% at Autotaxin (Homo sapiens) [1], 77% on Autotaxin (Homo sapiens) [2] and 24% at Autotaxin (Homo sapiens) [3].

`CCCCCCCCCCCCCCCC(=O)N[C@@H](Cc1ccc(OCc2ncc(C)c(OC)c2C)cc1)C(F)CP(=O)(O)O` (stereo not given in full): the Activity at Autotaxin (Homo sapiens) [1] came to 59%; at Autotaxin (Homo sapiens) [2] it was 22%; on Autotaxin (Homo sapiens) [3] it was 11%.

Regarding `CCCCCCCCCCCCCCCC(=O)NCC(O)CP(=O)(O)O` (stereo not given), the Activity stood at 88% on Autotaxin (Homo sapiens) [1], 88% at Autotaxin (Homo sapiens) [2] and 56% on Autotaxin (Homo sapiens) [3].
